≈ marks a conversion by molar mass, not a printed value.
What was measured:
Cytochrome P450 1A2 = molecular target: T1, Cytochrome P450 1A2 (Homo sapiens, UniProt P05177); assay: Inhibition of CYP1A2 in human liver microsomes assessed as phenacetin O-deethylation after 20 mins by LC-MS/MS analysis; type: ADME
T1 sequence (P05177 whole entry): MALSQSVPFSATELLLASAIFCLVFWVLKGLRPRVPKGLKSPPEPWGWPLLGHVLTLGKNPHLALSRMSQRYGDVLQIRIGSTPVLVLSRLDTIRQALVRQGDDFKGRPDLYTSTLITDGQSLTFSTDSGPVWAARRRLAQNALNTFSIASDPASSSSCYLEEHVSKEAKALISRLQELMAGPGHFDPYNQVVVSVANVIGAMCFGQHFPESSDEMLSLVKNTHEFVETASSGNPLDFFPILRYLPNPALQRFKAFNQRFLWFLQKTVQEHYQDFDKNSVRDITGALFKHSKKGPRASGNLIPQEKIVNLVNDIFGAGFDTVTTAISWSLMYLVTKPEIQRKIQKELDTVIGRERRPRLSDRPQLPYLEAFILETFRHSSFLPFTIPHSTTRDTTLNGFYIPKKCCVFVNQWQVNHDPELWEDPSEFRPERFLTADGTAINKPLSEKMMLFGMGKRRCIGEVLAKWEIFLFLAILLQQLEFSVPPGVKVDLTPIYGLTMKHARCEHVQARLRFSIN

Plasmodium falciparum [1] = assay: Antiplasmodial activity against chloroquine-sensitive Plasmodium falciparum 3D7 after 24 hrs by [3H]hypoxanthine incorporation assay; type: functional, organism-based
Method in brief: (§1)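 Antiplasmodial testing was done at the Swiss Tropical and Public Health Institute. Chloroquine, the reference drug, was tested as its diphosphate salt.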

Cytochrome P450 2A6 = molecular target: T2, Cytochrome P450 2A6 (Homo sapiens, UniProt P11509); assay: Inhibition of CYP2A6 in human liver microsomes assessed as coumarin 7-hydroxylation after 20 mins by LC-MS/MS analysis; type: ADME
T2 sequence (P11509 whole entry): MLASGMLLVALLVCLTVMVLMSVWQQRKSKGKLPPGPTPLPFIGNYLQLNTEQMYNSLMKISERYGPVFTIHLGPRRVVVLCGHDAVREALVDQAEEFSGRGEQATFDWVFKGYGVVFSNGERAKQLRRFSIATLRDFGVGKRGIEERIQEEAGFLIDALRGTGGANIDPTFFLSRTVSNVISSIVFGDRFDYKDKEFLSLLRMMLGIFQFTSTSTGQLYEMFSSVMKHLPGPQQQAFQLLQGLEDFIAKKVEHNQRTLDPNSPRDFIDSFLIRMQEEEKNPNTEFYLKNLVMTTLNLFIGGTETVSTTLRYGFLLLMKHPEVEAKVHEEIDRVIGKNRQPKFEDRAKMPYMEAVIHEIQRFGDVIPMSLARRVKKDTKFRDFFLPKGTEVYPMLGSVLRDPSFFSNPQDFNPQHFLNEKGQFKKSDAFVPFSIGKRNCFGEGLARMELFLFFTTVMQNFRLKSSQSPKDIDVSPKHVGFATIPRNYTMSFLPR

Cytochrome P450 3A4 = Cytochrome P450 3A4 (Homo sapiens, UniProt P08684); assay: Inhibition of CYP3A4 in human liver microsomes assessed as midazolam 1'-hydroxylation and testosterone 6beta-hydroxylation after 20 mins by LC-MS/MS analysis; type: ADME
Plasmodium falciparum [2] = assay: Antiplasmodial activity against chloroquine-resistant Plasmodium falciparum W2 after 24 hrs by [3H]hypoxanthine incorporation assay; type: functional, organism-based; method in brief: as §1
Cytochrome P450 2C19 = Cytochrome P450 2C19 (Homo sapiens, UniProt P33261); assay: Inhibition of CYP2C19 in human liver microsomes assessed as S-mephenytoin 4'-hydroxylation after 20 mins by LC-MS/MS analysis; type: ADME
Plasmodium falciparum [3] = assay: Antiplasmodial activity against chloroquine-resistant Plasmodium falciparum K1 after 24 hrs by [3H]hypoxanthine incorporation assay; type: functional, organism-based; method in brief: as §1
Plasmodium falciparum [4] = assay: Resistance index, ratio of IC50 for chloroquine-resistant Plasmodium falciparum K1 to IC50 for chloroquine-sensitive Plasmodium falciparum 3D7; type: functional
[5] = Kinetic solubility of the compound in phosphate buffered saline at pH 7.4 after 2 hrs by HPLC analysis; type: physicochemical; settings: read-out: Kinetic_solubility
Cytochrome P450 2E1 = Cytochrome P450 2E1 (Homo sapiens, UniProt P05181); assay: Inhibition of CYP2E1 in human liver microsomes assessed as chlorzoxazone 6-hydroxylation after 20 mins by LC-MS/MS analysis; type: ADME
[6] = Kinetic solubility of the compound in 0.01 M HCl at pH 2 after 2 hrs by HPLC analysis; type: physicochemical; settings: read-out: Kinetic_solubility
Cytochrome P450 2C9 = Cytochrome P450 2C9 (Homo sapiens, UniProt P11712); assay: Inhibition of CYP2C9 in human liver microsomes assessed as diclofenac 4'-hydroxylation after 20 mins by LC-MS/MS analysis; type: ADME
Cytochrome P450 2B6 = molecular target: T3, Cytochrome P450 2B6 (Homo sapiens, UniProt P20813); assay: Inhibition of CYP2B6 in human liver microsomes assessed as bupropion hydroxylation after 20 mins by LC-MS/MS analysis; type: ADME
T3 sequence (P20813 whole entry): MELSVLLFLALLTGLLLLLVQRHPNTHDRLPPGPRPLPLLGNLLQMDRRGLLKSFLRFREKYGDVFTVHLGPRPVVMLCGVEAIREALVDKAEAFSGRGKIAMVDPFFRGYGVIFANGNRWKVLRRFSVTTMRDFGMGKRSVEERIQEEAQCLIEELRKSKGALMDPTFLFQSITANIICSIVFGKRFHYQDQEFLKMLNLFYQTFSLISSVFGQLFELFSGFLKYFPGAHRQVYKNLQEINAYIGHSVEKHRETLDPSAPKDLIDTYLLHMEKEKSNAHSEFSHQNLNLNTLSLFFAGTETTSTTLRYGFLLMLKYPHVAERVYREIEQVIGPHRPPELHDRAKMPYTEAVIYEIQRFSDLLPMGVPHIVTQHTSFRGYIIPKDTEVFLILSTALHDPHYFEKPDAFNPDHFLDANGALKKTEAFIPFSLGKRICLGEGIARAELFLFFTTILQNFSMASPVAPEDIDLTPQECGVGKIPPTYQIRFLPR

CHO = assay: Cytotoxicity against CHO cells; type: cell-based; settings: Cricetulus griseus
Cytochrome P450 2C8 = molecular target: T4, Cytochrome P450 2C8 (Homo sapiens, UniProt P10632); assay: Inhibition of CYP2C8 in human liver microsomes assessed as paclitaxel 6alpha-hydroxylation after 20 mins by LC-MS/MS analysis; type: ADME
T4 sequence (P10632 whole entry): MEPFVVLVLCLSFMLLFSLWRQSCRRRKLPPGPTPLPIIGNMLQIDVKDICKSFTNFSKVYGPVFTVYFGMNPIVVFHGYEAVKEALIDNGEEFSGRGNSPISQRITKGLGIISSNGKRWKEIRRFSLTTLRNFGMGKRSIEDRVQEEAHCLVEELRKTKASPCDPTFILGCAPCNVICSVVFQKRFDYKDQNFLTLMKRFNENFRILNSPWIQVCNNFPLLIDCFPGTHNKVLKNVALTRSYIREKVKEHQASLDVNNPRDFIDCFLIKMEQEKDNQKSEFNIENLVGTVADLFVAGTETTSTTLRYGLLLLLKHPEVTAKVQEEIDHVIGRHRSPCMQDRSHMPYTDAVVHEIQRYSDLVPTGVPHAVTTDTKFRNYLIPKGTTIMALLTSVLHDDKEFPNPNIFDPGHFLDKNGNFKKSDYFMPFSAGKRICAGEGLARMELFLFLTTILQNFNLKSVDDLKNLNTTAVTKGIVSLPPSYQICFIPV

Cytochrome P450 2D6 = Cytochrome P450 2D6 (Homo sapiens, UniProt P10635); assay: Inhibition of CYP2D6 in human liver microsomes assessed as bufuralol 1'-hydroxylation after 20 mins by LC-MS/MS analysis; type: ADME
Sequence of Cytochrome P450 2D6 (P10635 whole entry): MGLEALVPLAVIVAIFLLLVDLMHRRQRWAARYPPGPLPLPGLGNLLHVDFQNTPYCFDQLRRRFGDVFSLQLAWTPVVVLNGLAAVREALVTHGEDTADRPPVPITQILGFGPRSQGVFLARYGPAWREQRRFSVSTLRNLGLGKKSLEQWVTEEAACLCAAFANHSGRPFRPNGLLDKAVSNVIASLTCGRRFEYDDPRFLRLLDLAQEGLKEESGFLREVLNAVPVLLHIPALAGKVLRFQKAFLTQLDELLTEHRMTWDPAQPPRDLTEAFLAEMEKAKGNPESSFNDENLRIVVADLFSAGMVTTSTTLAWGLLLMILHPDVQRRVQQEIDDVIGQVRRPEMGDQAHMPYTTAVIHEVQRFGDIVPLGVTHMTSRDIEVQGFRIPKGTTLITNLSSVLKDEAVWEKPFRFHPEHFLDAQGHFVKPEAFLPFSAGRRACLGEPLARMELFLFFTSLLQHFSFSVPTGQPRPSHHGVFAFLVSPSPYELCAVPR

Sequence of Cytochrome P450 2C9 (P11712 whole entry): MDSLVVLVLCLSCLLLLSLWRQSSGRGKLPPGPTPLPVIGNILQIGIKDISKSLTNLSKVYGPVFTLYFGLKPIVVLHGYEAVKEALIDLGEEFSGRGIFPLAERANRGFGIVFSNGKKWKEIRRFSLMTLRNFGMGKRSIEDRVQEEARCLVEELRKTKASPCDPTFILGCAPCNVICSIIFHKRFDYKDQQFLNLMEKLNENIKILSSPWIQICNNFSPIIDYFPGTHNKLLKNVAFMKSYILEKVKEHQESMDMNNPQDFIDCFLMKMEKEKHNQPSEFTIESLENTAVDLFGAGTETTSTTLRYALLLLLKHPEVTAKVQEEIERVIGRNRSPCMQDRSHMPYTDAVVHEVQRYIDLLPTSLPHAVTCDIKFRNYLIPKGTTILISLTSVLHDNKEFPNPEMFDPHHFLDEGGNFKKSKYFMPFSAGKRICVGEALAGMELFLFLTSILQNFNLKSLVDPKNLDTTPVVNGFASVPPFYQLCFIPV
Sequence of Cytochrome P450 2E1 (P05181 whole entry): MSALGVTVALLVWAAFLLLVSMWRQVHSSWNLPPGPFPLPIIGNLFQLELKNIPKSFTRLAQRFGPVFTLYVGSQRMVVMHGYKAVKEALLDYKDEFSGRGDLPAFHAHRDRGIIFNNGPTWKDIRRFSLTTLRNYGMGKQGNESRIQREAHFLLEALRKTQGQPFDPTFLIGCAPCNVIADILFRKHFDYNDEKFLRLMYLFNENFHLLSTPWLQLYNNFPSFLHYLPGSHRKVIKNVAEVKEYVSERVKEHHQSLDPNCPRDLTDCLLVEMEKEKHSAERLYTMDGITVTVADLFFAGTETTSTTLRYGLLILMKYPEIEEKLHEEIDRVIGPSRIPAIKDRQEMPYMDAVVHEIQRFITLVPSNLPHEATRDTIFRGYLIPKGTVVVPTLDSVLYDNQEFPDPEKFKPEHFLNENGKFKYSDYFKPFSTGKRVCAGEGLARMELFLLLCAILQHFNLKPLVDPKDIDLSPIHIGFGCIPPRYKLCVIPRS
Sequence of Cytochrome P450 3A4 (P08684 whole entry): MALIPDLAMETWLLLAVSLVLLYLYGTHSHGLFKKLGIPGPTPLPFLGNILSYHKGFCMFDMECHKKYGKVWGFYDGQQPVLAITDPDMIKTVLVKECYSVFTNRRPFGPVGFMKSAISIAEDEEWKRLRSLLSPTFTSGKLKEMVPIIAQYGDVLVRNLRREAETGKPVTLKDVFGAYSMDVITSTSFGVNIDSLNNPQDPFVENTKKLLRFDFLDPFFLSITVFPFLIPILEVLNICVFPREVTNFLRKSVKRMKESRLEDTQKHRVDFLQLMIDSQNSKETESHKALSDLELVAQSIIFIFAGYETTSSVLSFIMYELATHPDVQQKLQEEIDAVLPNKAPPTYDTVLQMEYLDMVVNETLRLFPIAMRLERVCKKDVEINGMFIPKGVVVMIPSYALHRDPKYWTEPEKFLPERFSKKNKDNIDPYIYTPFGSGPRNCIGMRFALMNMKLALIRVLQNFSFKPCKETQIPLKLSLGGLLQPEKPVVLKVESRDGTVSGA
Sequence of Cytochrome P450 2C19 (P33261 whole entry): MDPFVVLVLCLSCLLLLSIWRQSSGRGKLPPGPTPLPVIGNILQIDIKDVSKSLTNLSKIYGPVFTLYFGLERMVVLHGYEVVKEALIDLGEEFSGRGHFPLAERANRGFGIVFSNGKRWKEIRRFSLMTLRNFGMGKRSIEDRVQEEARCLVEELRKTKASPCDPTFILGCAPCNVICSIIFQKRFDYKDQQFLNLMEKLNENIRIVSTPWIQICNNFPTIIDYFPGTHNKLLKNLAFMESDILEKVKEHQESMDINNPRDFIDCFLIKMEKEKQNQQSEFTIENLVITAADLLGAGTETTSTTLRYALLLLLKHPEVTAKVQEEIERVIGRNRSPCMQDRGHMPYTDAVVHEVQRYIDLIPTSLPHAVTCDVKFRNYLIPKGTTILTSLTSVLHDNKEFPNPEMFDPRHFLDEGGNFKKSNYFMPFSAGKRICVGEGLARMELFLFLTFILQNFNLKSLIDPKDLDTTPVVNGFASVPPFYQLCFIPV

## Cc1ccc(C(NCCNc2ccnc3cc(Cl)ccc23)c2nnnn2C(C)(C)C)cc1 (stereo unspecified)
Cytochrome P450 1A2
  IC50: > 20 µM
Plasmodium falciparum [1]
  IC50: 0.001 µM
Cytochrome P450 2A6
  IC50: > 20 µM
Cytochrome P450 3A4
  IC50: 0.17 µM
Plasmodium falciparum [2]
  IC50: 0.0311 µM
Cytochrome P450 2C19
  IC50: > 20 µM
Plasmodium falciparum [3]
  IC50: 0.002 µM
Plasmodium falciparum [4]
  Ratio IC50: 2
[5]
  solubility kinetic at 2 h: 39.6 µM (≈ 17.8 µg/mL)
Cytochrome P450 2E1
  IC50: > 20 µM
[6]
  solubility kinetic at 2 h: 127 µM (≈ 57.1 µg/mL)
Cytochrome P450 2C9
  IC50: 10.3 µM
Cytochrome P450 2B6
  IC50: > 20 µM
CHO
  IC50: 185 µM
Cytochrome P450 2C8
  IC50: 3.98 µM
Cytochrome P450 2D6
  IC50: 9.88 µM
